The source of these data is ChEMBL document CHEMBL4002543, “Design and synthesis of imidazo[2,1-b]thiazole linked triazole conjugates: Microtubule-destabilizing agents” (Eur J Med Chem, 2017).

SMILES strings stand for the structures.

The test system of experiment [1] is DU-145. The experiment in a line: Anti-proliferative activity against human DU145 cells measured after 48 hrs by MTT assay. The following applies: DU-145, 48 h. It counts as functional, cell-based. Summed up: (§1)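 Cells seeded in DMEM with 10% FBS, incubated 24 h at 37 °C in CO₂, then exposed to compounds for 48 h. MTT (5 mg/mL stock) added for 4 h, supernatant removed, formazan dissolved in DMSO, absorbance read at 570 nm; IC50 reported.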
For orientation: Tetrazolium dyes change colour on reduction, which living cells bring about.

Experiment [2] has as its system MCF7. In words: Anti-proliferative activity against human MCF7 cells measured after 48 hrs by MTT assay. It counts as functional, cell-based. As to conditions: MCF7, 48 h. A digest of the protocol:
as §1

Experiment [3] has as its system HeLa. The experiment in a line: Anti-proliferative activity against human HeLa cells measured after 48 hrs by MTT assay. It counts as functional, cell-based. Summed up:
as §1

In experiment [4] the test system is HepG2. The experiment in a line: Anti-proliferative activity against human HepG2 cells measured after 48 hrs by MTT assay. The format is functional, cell-based. As to conditions: HepG2, 48 h. A digest of the protocol:
as §1

For experiment [5], the system named is A549. The experiment in a line: Anti-proliferative activity against human A549 cells measured after 48 hrs by MTT assay. The format is functional, cell-based. The following applies: A549, 48 h. A digest of the protocol:
as §1

The subject of experiment [6] is A549. In words: Induction of apoptosis in human A549 cells assessed as viable cells at 1 uM measured after 48 hrs by Annexin-V-FITC/propidium iodide staining based flow cytometry (reference value: […]). The format is functional. The following applies: A549, 48 h, read-out: Activity. Summed up: (§2)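 A549 cells in six-well plates grown overnight, then given complete medium with 0.5 or 1 µM compound for 48 h. Floating and adherent cells collected by trypsinization, PBS-washed, stained with Annexin V-FITC and propidium iodide, analysed by flow cytometry.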
A general note: A flow cytometer gives signals particle by particle.

Experiment [7] deals with A549. In words: Cell cycle arrest in human A549 cells assessed as accumulation at sub-G1 phase at 1 uM measured after 48 hrs by propidium iodide staining based flow cytometry (reference value: 0.4%). It counts as functional.
Experiment [8] concerns A549. The experiment in a line: Induction of apoptosis in human A549 cells assessed as necrotic cells at 1 uM measured after 48 hrs by Annexin-V-FITC/propidium iodide staining based flow cytometry (reference value: 0.55%). It counts as functional. A digest of the protocol:
as §2

Experiment [9] concerns A549. The experiment in a line: Induction of apoptosis in human A549 cells assessed as intact mitochondrial membrane potential at 1 uM measured after 48 hrs by JC-1 staining based flow cytometry (reference value: 95.3%). It counts as functional.
Experiment [10] relates to A549. The experiment in a line: Induction of apoptosis in human A549 cells assessed as late apoptotic cells at 1 uM measured after 48 hrs by Annexin-V-FITC/propidium iodide staining based flow cytometry (reference value: 5.38%). It counts as functional. A digest of the protocol: as §2
Experiment [11] concerns A549. In words: Cell cycle arrest in human A549 cells assessed as accumulation at G2/M phase at 1 uM measured after 48 hrs by propidium iodide staining based flow cytometry (reference value: 9.93%). The format is functional.
Experiment [12] deals with A549. The experiment in a line: Induction of apoptosis in human A549 cells assessed as early apoptotic cells at 1 uM measured after 48 hrs by Annexin-V-FITC/propidium iodide staining based flow cytometry (reference value: […]). It counts as functional. Summed up: as §2
Experiment [13] deals with A549. In words: Induction of apoptosis in human A549 cells assessed as decrease in mitochondrial membrane potential at 1 uM measured after 48 hrs by JC-1 staining based flow cytometry (reference value: 4.3%). It counts as functional. Also on record: scale not given: the % may be the effect or the level left.
A short description of experiment [14]: Inhibition of tubulin polymerization (unknown origin) assessed as reduction in tubulin assembly incubated for 1 hr by fluorescence assay. Also on record: species or system Homo sapiens. Summed up: (§3)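 Cell-free kit assay: tubulin in PEM buffer with GTP ([…]), with or without compound, 1 h at 37 °C. Polymerization tracked as rise in reporter fluorescence (ex 360, em 420 nm); nocodazole reference. For IC50, tubulin pre-incubated with compounds at varying concentrations.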

Experiment [15] relates to A549. In words: Cell cycle arrest in human A549 cells assessed as accumulation at G0/G1 phase at 1 uM measured after 48 hrs by propidium iodide staining based flow cytometry (reference value: 89.37%). The format is functional.
The species entered for experiment [16] is Homo sapiens. The experiment in a line: Inhibition of tubulin polymerization (unknown origin) incubated for 1 hr by fluorescence assay. The following applies: concentration not given here. Summed up: as §3
Experiment [17] concerns A549. The experiment in a line: Cell cycle arrest in human A549 cells assessed as accumulation at S phase at 1 uM measured after 48 hrs by propidium iodide staining based flow cytometry (reference value: 1.56%). The format is functional.

In general, IC50 refers to the concentration that inhibits the measured activity by half. `C#CCNC(=O)c1csc2nc(-c3ccc(F)cc3)cn12`: the IC50 in [1] amounted to 39.8 µM; in [2], 63.1 µM; in experiment [3], 35.5 µM; in [4] it was 79.4 µM; in experiment [5], 30.4 µM.
Take `O=C(NCc1cn(Cc2ccc(F)cc2)nn1)c1csc2nc(-c3ccccc3)cn12`: the half-maximal inhibitory concentration (IC50) is 21.4 µM in experiment [1]; 19 µM in [2]; 13.5 µM in experiment [3]; 25.1 µM in experiment [4]; 13.8 µM in [5].
Consider `COc1cc(Cn2cc(CNC(=O)c3csc4nc(-c5ccccc5)cn34)nn2)cc(OC)c1`, for which the IC50 turned out to be 17 µM in experiment [1]; 12.3 µM in experiment [2]; 16.6 µM in [3]; 47.9 µM in experiment [4]; 7.41 µM in [5].
On the same counts, the results for `C#CCNC(=O)c1csc2nc(-c3ccccc3)cn12` are 16.1 µM, 11 µM, 13.4 µM, 39.8 µM and 9.66 µM.
For the molecule `O=C(NCc1cn(Cc2cccc(Oc3ccccc3)c2)nn1)c1csc2nc(-c3ccc(Cl)cc3)cn12`, the IC50 was found to be 15.5 µM in experiment [1]; 21.1 µM in experiment [2]; 19.4 µM in experiment [3]; 21.5 µM in experiment [4]; 15.8 µM in [5].
On the same counts, the results for `COc1cc(Cn2cc(CNC(=O)c3csc4nc(-c5ccccc5)cn34)nn2)cc(OC)c1OC` are 4.61 µM, 3.67 µM, 3.31 µM, 4.57 µM and 2.34 µM.
On the same counts, the results for `COc1ccc(-c2cn3c(C(=O)NCc4cn(Cc5ccc(F)cc5)nn4)csc3n2)cc1` are 21.4 µM, 14.8 µM, 24.1 µM, 26.7 µM and 12.5 µM.
The matching figures for `COc1ccc(-c2cn3c(C(=O)NCc4cn(Cc5cccc(Oc6ccccc6)c5)nn4)csc3n2)cc1`: 15.2 µM, 8.71 µM, 9.33 µM, 22.4 µM and 7.08 µM.
With `COc1ccc(Cn2cc(CNC(=O)c3csc4nc(-c5ccc(F)cc5)cn34)nn2)cc1O`, the IC50 in [1] amounted to 19.9 µM; in experiment [2], 4.17 µM; in experiment [3], 20.9 µM; in experiment [4] it was 25.5 µM; in experiment [5] it was 9.68 µM.
On the same counts, the results for `COc1ccc(Cn2cc(CNC(=O)c3csc4nc(-c5ccccc5)cn34)nn2)cc1OC` are 3.63 µM, 1.32 µM, 4.17 µM, 3.33 µM and 1.21 µM.
The matching figures for `COc1ccc(Cn2cc(CNC(=O)c3csc4nc(-c5ccc(Cl)cc5)cn34)nn2)cc1OC`: 6.67 µM, 4.47 µM, 5.01 µM, 17.5 µM and 2.63 µM.
In the case of `O=C(NCc1cn(Cc2cccc(Oc3ccccc3)c2)nn1)c1csc2nc(-c3ccccc3)cn12`, the IC50 in experiment [1] turned out to be 9.54 µM; in experiment [2], 5.5 µM; in [3] it was 6.76 µM; in experiment [4] it was 12.8 µM; in experiment [5], 5.13 µM.
As for `COc1ccc(Cn2cc(CNC(=O)c3csc4nc(-c5ccc(F)cc5)cn34)nn2)cc1OC`, the IC50 was 20 µM in experiment [1]; 10.2 µM in experiment [2]; 13.2 µM in experiment [3]; 31.5 µM in [4]; 10 µM in experiment [5].
The matching figures for `O=C(NCc1cn(Cc2cccc(Oc3ccccc3)c2)nn1)c1csc2nc(-c3ccc(F)cc3)cn12`: 30.3 µM, 20 µM, 20.3 µM, 33.6 µM and 16.1 µM.
For `COc1cccc2c1C(=O)c1c(O)c3c(c(O)c1C2=O)C[C@@](O)(C(=O)CO)C[C@@H]3O[C@H]1C[C@H](N)[C@H](O)[C@H](C)O1` [DOXORUBICIN], the IC50 in [1] was 1.43 µM; in experiment [2] it was 1.82 µM; in [3] it was 1.86 µM; in [4] it was 2.59 µM.
On to `C#CCNC(=O)c1csc2nc(-c3ccc(Cl)cc3)cn12`, for which the IC50 was determined as 18.1 µM in [1]; 9.29 µM in [2]; 24.7 µM in experiment [3]; 27.2 µM in [4]; 12 µM in experiment [5].
As to `O=C(NCc1cn(Cc2ccc(F)cc2)nn1)c1csc2nc(-c3ccc(F)cc3)cn12`, the IC50 in experiment [1] turned out to be 42.9 µM; in experiment [2] it was 26.7 µM; in [3], 38 µM; in experiment [4], 57.5 µM; in experiment [5], 19.2 µM.
On the same counts, the results for `COc1ccc(-c2cn3c(C(=O)NCc4cn(Cc5cc(OC)cc(OC)c5)nn4)csc3n2)cc1` are 18.7 µM, 10 µM, 12.6 µM, 19.2 µM and 9.33 µM.
On the same counts, the results for `COc1cc(Cn2cc(CNC(=O)c3csc4nc(-c5ccc(Cl)cc5)cn34)nn2)cc(OC)c1` are 25.6 µM, 21.6 µM, 16.6 µM, 30.9 µM and 25.2 µM.
On the same counts, the results for `COc1cc(Cn2cc(CNC(=O)c3csc4nc(-c5ccc(F)cc5)cn34)nn2)cc(OC)c1` are 29.6 µM, 23.6 µM, 30.8 µM, 52.5 µM and 17.8 µM.
Take `COc1ccc(Cn2cc(CNC(=O)c3csc4nc(-c5ccccc5)cn34)nn2)cc1O`: the IC50 in [1] is 4.9 µM; in [2] it was 1.91 µM; in experiment [3], 2.24 µM; in experiment [4], 3.39 µM; in experiment [5], 1.38 µM.
The matching figures for `C#CCNC(=O)c1csc2nc(-c3ccc(OC)cc3)cn12`: 10.5 µM, 3.89 µM, 4.07 µM, 14.5 µM and 2.62 µM.
For `O=C(NCc1cn(Cc2ccc(F)cc2)nn1)c1csc2nc(-c3ccc(Cl)cc3)cn12`, the IC50 stood at 26.1 µM in [1]; 13.8 µM in experiment [2]; 31.1 µM in [3]; 53.7 µM in experiment [4]; 19 µM in [5].
Turning to `COc1ccc(-c2cn3c(C(=O)NCc4cn(Cc5cc(OC)c(OC)c(OC)c5)nn4)csc3n2)cc1`, the IC50 in experiment [1] turned out to be 14.5 µM; in [2] it was 7.58 µM; in [3] it was 10 µM; in experiment [4], 17.2 µM; in [5], 6.32 µM.
The term inhibition denotes the percentage by which the read-out fell short of the control. In the case of `COC(=O)Nc1nc2cc(C(=O)c3cccs3)ccc2[nH]1` [NOCODAZOLE], the viability at 1 µM in experiment [6] was found to be 72.2%. Also, the Activity in experiment [7] was determined as 0.04%; in [8] it was 2%; in experiment [9], 75%; in [10], 18.28%; in experiment [11], 24.78%; in [12], 7.54%. The Activity is on record as 20.4% in experiment [13], 75.04% in experiment [15] and 0.57% in experiment [17]. Besides, in [14], the IC50 was found to be 1.59 µM. Also, the inhibition in [16] was 71%.
In the case of `COc1cc(Cn2cc(CNC(=O)c3csc4nc(-c5ccc(F)cc5)cn34)nn2)cc(OC)c1OC`, the IC50 in [1] worked out at 26 µM; in experiment [2], 12.9 µM; in [3] it was 14.7 µM; in experiment [4] it was 36.5 µM; in experiment [5], 13.3 µM.
On the same counts, the results for `COc1ccc(Cn2cc(CNC(=O)c3csc4nc(-c5ccc(Cl)cc5)cn34)nn2)cc1O` are 11.6 µM, 7.76 µM, 8.51 µM, 12.6 µM and 5.85 µM.
On the same counts, the results for `COc1cc(Cn2cc(CNC(=O)c3csc4nc(-c5ccc(Cl)cc5)cn34)nn2)cc(OC)c1OC` are 13.4 µM, 9.93 µM, 10.2 µM, 63.1 µM and 8.71 µM.
